Source: ChEMBL document CHEMBL2417499, “Structure-activity relationship studies of Niemann-Pick type C1-like 1 (NPC1L1) ligands identified by screening assay monitoring pharmacological chaperone effect” (Bioorg Med Chem, 2013)
The source made the active and inactive calls. The rule behind the calls is not given here.

Columns and labels:
[1] = Binding affinity to human GFP-tagged NPC1L1 L1072T/L1168I mutant expressed in HEK293 cells assessed as localization to endoplasmic reticulum and plasma membrane after 24 hrs by fluorescence microscopic analysis; assay type: cell-based
In short: (§1)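 HEK293 cells stably expressing the GFP-tagged construct (G418 0.4 mg/mL) were seeded at 6,000 cells/well in DMEM with 1% FBS on poly-lysine-coated glass. On day 2 they were treated for 24 h, final DMSO 0.1%. Cells were fixed in 3.7% formaldehyde and imaged at ×100. Across 25 images, cells were scored ER 0 to PM 1 and averaged as % plasma membrane localization. EC50 was taken from this score.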

[2] = Binding affinity to human GFP-tagged NTD-deleted NPC1L1 L1072T/L1168I mutant expressed in HEK293 cells assessed as localization to plasma membrane after 24 hrs by fluorescence microscopic analysis; assay type: cell-based; in short: as §1
HEK293 [3] = test: Binding affinity to human GFP-tagged NPC1L1 L1072T/L1168I mutant expressed in HEK293 cells assessed as localization to endoplasmic reticulum and plasma membrane at 10 uM after 24 hrs by fluorescence microscopic analysis; assay type: cell-based
In short: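 HEK293 cells stably expressing NPC1L1-GFP mutant from a CMV promoter, kept under G418 (0.4 mg/mL). Seeded at 6,000 cells/well on poly-lysine-coated glass in DMEM with 1% FBS. Dosed next day in 0.1% DMSO final for 24 h, then fixed in 3.7% formaldehyde and imaged at ×100. Each cell in 25 images scored ER 0 to PM 1; mean reported as % plasma membrane localization.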

[4] = target: T1, NPC intracellular cholesterol transporter 1 (Homo sapiens) (UniProt O15118); test: Binding affinity to NPC1 (unknown origin)
T1 sequence (whole entry): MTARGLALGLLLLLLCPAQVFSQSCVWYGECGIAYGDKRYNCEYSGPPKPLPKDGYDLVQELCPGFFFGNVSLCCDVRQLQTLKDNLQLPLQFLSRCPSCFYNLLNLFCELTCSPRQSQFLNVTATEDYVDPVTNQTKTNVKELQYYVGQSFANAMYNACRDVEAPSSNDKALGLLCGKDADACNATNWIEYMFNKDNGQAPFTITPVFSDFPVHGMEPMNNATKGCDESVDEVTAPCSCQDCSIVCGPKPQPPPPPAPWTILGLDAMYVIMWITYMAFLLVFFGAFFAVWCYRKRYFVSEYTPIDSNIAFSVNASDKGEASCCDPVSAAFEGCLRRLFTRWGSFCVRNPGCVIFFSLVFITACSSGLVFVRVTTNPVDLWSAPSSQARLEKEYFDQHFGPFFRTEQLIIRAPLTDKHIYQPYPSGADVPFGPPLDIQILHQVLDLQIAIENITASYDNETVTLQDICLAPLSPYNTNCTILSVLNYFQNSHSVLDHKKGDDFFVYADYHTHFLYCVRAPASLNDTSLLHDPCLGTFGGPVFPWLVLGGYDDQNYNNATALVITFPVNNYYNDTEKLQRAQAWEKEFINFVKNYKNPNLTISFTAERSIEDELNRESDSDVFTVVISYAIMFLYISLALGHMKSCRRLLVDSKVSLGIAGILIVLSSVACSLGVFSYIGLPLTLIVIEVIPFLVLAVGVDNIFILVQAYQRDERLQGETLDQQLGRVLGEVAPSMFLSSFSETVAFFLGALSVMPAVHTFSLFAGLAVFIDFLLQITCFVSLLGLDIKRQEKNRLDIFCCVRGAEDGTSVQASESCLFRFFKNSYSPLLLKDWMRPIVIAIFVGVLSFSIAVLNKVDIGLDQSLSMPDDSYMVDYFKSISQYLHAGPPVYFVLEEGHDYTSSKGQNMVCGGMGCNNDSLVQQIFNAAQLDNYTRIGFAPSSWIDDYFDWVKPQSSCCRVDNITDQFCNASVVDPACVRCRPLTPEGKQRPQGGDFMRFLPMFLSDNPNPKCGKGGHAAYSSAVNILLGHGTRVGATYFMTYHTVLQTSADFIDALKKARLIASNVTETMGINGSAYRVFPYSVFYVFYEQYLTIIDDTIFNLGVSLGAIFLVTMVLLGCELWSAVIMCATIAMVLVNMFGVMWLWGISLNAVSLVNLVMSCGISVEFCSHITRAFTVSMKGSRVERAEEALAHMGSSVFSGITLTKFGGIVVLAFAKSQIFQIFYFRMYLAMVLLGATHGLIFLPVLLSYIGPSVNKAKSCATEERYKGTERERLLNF

HEK293 [5] = test: Cytotoxicity against HEK293 cells transfected with human GFP-tagged NPC1L1 L1072T/L1168I mutant; assay type: cell-based
HEK293 [6] = test: Binding affinity to human GFP-tagged NPC1L1 L1072T/L1168I mutant expressed in HEK293 cells assessed as protein stabilization after 24 hrs by fluorescence assay; assay type: cell-based
In short: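 Stable HEK293 lines were grown to 70% confluency in phenol red-free medium in 12-well plates and exposed to vehicle or compound for 24 h. Supernatant GFP fluorescence was read and normalized to BCA total protein, n = 3.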

| Compound | EC50 ([1]; read-out: EC50) | other results |
| --- | --- | --- |
| CC(C)CCC[C@@H](C)[C@H]1CC[C@H]2[C@@H]3C[C@H](O)[C@H]4C[C@@H](OC(=O)N(CCO)CCO)CC[C@]4(C)[C@H]3CC[C@]12C | 1.1 µM |  |
| C[C@H](CCC(=O)N(C)C)[C@H]1CC[C@H]2[C@@H]3CC=C4C[C@@H](OC(=O)N5CCOCC5)CC[C@]4(C)[C@H]3CC[C@]12C | 2.3 µM | EC50 [2]: 6.2 µM |
| CC(C)CC[C@@H](O)[C@@H](C)[C@H]1CC[C@H]2[C@@H]3CC=C4C[C@@H](O)CC[C@]4(C)[C@H]3CC[C@]12C |  | Activity (HEK293 [3]): inactive |
| CC(C)CCC[C@@H](C)[C@H]1CC[C@H]2[C@@H]3[C@@H](O)C=C4C[C@@H](O)CC[C@]4(C)[C@H]3CC[C@]12C | 10 µM |  |
| C[C@H](CCC(=O)N(C)C)[C@H]1CC[C@H]2[C@@H]3CC=C4C[C@@H](OC(=O)N5CCN(C)CC5)CC[C@]4(C)[C@H]3CC[C@]12C | 2.9 µM | EC50 [2]: > 10 µM |
| CC(C)CCC[C@@H](C)[C@H]1CC[C@H]2[C@@H]3CC(=O)[C@H]4C[C@@H](OC(=O)N(CCO)CCO)CC[C@]4(C)[C@H]3CC[C@]12C | 3.8 µM |  |
| CC(C)CC[C@H](O)[C@@H](C)[C@H]1CC[C@H]2[C@@H]3CC=C4C[C@@H](O)CC[C@]4(C)[C@H]3CC[C@]12C |  | Activity (HEK293 [3]): inactive; Activity [4]: Active |
| C[C@H](CCC(=O)N(C)C)[C@H]1CC[C@H]2[C@@H]3CC=C4C[C@@H](O)CC[C@]4(C)[C@H]3CC[C@]12C | 0.8 µM |  |
| CC(C)CCC[C@@H](C)[C@H]1CC[C@H]2[C@@H]3CC(=O)[C@H]4C[C@@H](O)CC[C@]4(C)[C@H]3CC[C@]12C [5alpha-CHOLESTAN-3beta-OL-6-ONE] | 2.8 µM |  |
| C[C@H](CCC(=O)N(C)C)[C@H]1CC[C@H]2[C@@H]3CC=C4C[C@@H](OC(N)=O)CC[C@]4(C)[C@H]3CC[C@]12C | 8.5 µM | EC50 [2]: > 10 µM |
| C[C@H](CCC(=O)O)[C@H]1CC[C@H]2[C@@H]3CC=C4C[C@@H](O)CC[C@]4(C)[C@H]3CC[C@]12C | > 10 µM |  |
| C[C@]12CC[C@H](O)CC1=CC[C@@H]1[C@@H]2CC[C@]2(C)C(=O)CC[C@@H]12 |  | Activity (HEK293 [3]): inactive |
| C[C@H](CCC(N)=O)[C@H]1CC[C@H]2[C@@H]3CC=C4C[C@@H](O)CC[C@]4(C)[C@H]3CC[C@]12C | > 10 µM |  |
| C[C@H](CCC(=O)N(C)C)[C@H]1CC[C@H]2[C@@H]3CC=C4C[C@@H](OC(=O)N(C)C)CC[C@]4(C)[C@H]3CC[C@]12C | 1.1 µM | EC50 [2]: 4.7 µM |
| CC(C)CCC[C@@H](C)[C@H]1CC[C@H]2[C@@H]3CC=C4C[C@@H](OC(=O)N(CCO)CCO)CC[C@]4(C)[C@H]3CC[C@]12C |  | EC50 [1]: Not Active |
| C[C@H](CCC(C)(C)O)[C@H]1CC[C@H]2[C@@H]3CC=C4C[C@@H](O)CC[C@]4(C)[C@H]3CC[C@]12C | > 10 µM |  |
| CC(C)CCC[C@](C)(O)[C@H]1CC[C@H]2[C@@H]3CC=C4C[C@@H](O)CC[C@]4(C)[C@H]3CC[C@@]21C |  | Activity (HEK293 [3]): inactive |

| Compound | EC50 ([1]; read-out: EC50) | other results |
| --- | --- | --- |
| C[C@H](CCCO)[C@H]1CC[C@H]2[C@@H]3CC=C4C[C@@H](O)CC[C@]4(C)[C@H]3CC[C@]12C |  | EC50 [1]: Not Active |
| CCCN(CCC)C(=O)CC[C@@H](C)[C@H]1CC[C@H]2[C@@H]3CC=C4C[C@@H](O)CC[C@]4(C)[C@H]3CC[C@]12C |  | Activity (HEK293 [5]): Toxic |
| CC(C)CCC[C@@H](C)[C@H]1CC[C@H]2[C@@H]3C[C@H](O)[C@H]4C[C@@H](O)CC[C@]4(C)[C@H]3CC[C@]12C | 8.5 µM |  |
| C[C@H](CCCC(C)(C)O)[C@H]1CC[C@H]2[C@@H]3CC=C4C[C@@H](O)CC[C@]4(C)[C@H]3CC[C@]12C | 2.3 µM | Activity [4]: Active |
| CCCN(CCC)C(=O)O[C@H]1CC[C@@]2(C)C(=CC[C@H]3[C@@H]4CC[C@H]([C@H](C)CCC(=O)N(C)C)[C@@]4(C)CC[C@@H]32)C1 | 3 µM | EC50 [2]: 8 µM |
| CNC(=O)CC[C@@H](C)[C@H]1CC[C@H]2[C@@H]3CC=C4C[C@@H](O)CC[C@]4(C)[C@H]3CC[C@]12C | > 10 µM |  |
| CC(C)CCC[C@@H](C)[C@H]1CC[C@H]2[C@@H]3CC=C4C[C@@H](O)CC[C@]4(CO)[C@H]3CC[C@]12C |  | Activity (HEK293 [6]): inactive; Activity (HEK293 [3]): inactive |
| CC(C)CCC[C@@H](C)[C@H]1CC[C@H]2[C@@H]3C(=O)C=C4C[C@@H](O)CC[C@]4(C)[C@H]3CC[C@]12C [7-OXOCHOLESTEROL] | 9.7 µM |  |
| CCCCN(CCCC)C(=O)CC[C@@H](C)[C@H]1CC[C@H]2[C@@H]3CC=C4C[C@@H](O)CC[C@]4(C)[C@H]3CC[C@]12C | > 3 µM |  |
| CCN(CC)C(=O)CC[C@@H](C)[C@H]1CC[C@H]2[C@@H]3CC=C4C[C@@H](O)CC[C@]4(C)[C@H]3CC[C@]12C |  | Activity (HEK293 [5]): Toxic |
| CC(C)CCC[C@@H](C)[C@H]1CC[C@H]2[C@@H]3CC=C4C[C@@H](O)CC[C@]4(C)[C@H]3CC[C@]12C |  | Activity (HEK293 [3]): inactive |
| CC(C)CCC[C@@H](C)[C@H]1CC[C@H]2[C@@H]3C[C@@H](O)[C@H]4C[C@@H](O)CC[C@]4(C)[C@H]3CC[C@]12C | 9.7 µM |  |
| CC(C)CCC[C@@H](C)[C@H]1CC[C@H]2[C@@H]3C[C@@H](O)[C@@]4(O)C[C@@H](OC(=O)N(CCO)CCO)CC[C@]4(C)[C@H]3CC[C@]12C | 8.1 µM |  |
| CC(C)CCC[C@@H](C)[C@H]1CC[C@H]2[C@@H]3C[C@@H](O)[C@H]4C[C@@H](OC(=O)N(CCO)CCO)CC[C@]4(C)[C@H]3CC[C@]12C | 2 µM |  |
| CCN(CC)C(=O)O[C@H]1CC[C@@]2(C)C(=CC[C@H]3[C@@H]4CC[C@H]([C@H](C)CCC(=O)N(C)C)[C@@]4(C)CC[C@@H]32)C1 | 1.8 µM | EC50 [2]: 4.2 µM |
| CC(C)CCC[C@@H](C)[C@H]1CC[C@H]2[C@@H]3[C@@H](O)C=C4C[C@@H](OC(=O)N(CCO)CCO)CC[C@]4(C)[C@H]3CC[C@]12C | 2 µM |  |
| CC(C)CCC[C@@H](C)[C@H]1CC[C@H]2[C@@H]3C(=O)C=C4C[C@@H](OC(=O)N(CCO)CCO)CC[C@]4(C)[C@H]3CC[C@]12C | 3.8 µM |  |
